Measurements as given in article PMC8605766 (ACS chemical neuroscience, 2021).
Where “and” joins values, the source holds several entries; their conditions need not be identical. Equal entries are not always repeated.

Key:
S1PR1 = S1PR1 (Rattus norvegicus, UniProt P48303); experiment: In vitro autoradiography of [^3H]CS1P1 in the rat brain and spinal cord; type: binding; conditions: 10 μM NIBR-0213
Method in brief: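 Frozen 14 μm sections from adult SD rat brain and spinal cord, pre-incubated 5 min at RT in HBSS with 10 mM HEPES, 5 mM MgCl₂, 0.2% BSA, 0.1 mM EDTA, pH 7.4. Labelled with 0.5 nM radioligand, 1 h at RT with shaking. […] Washed 3 × 5 min, ice-cold water dip, air-dried overnight. Film exposure 15 days with tritium standards. Specific binding = total − nonspecific in randomly chosen ROIs.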

MS patients = conditions: particularly deep gray matter structures; cited from earlier work
[1] = biological target: recombinant human S1PR1 (hS1PR1) membranes (Homo sapiens, UniProt P21453); experiment: Competition binding assay against [^3H]CS1P1 with recombinant hS1PR1 membranes; conditions: displacement of 8 nM [^3H]CS1P1, recombinant hS1PR1 membranes
recombinant human S1PR1 (hS1PR1) membranes, sequence (P21453 whole entry): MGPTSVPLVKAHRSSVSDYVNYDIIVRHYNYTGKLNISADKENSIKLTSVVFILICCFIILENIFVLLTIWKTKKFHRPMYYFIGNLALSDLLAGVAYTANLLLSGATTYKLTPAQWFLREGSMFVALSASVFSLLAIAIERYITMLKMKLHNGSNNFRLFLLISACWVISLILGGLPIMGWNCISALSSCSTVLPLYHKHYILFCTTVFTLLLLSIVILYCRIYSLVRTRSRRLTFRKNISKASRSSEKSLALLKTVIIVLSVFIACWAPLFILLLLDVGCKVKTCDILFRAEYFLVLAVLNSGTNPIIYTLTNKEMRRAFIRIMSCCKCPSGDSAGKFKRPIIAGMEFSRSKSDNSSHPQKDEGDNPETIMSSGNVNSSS

S1PR1, sequence (P48303 whole entry): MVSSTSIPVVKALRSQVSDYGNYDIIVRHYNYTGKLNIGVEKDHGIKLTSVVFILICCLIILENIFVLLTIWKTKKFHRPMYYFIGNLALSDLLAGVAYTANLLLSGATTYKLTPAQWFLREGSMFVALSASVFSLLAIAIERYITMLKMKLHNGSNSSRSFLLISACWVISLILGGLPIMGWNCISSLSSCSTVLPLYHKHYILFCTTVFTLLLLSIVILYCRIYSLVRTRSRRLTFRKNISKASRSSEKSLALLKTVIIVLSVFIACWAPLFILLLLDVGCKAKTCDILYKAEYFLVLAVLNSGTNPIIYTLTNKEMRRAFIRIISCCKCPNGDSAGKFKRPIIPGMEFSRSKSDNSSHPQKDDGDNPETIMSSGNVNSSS

## Cc1cc([C@@H](C)Nc2cccc(-c3cc(C)c(C(=O)N[C@@H](C)C(=O)O)c(C)c3)c2)ccc1Cl [NIBR-0213]
S1PR1
  blocking of [^3H]CS1P1 radioactivity: can be blocked

## CCCCCCCCc1ccc(CCC(N)(CO)CO)cc1 [fingolimod]
MS patients
  effect on brain atrophy: reduced brain atrophy

## CCCCCCCCCCCCC/C=C/[C@@H](O)[C@@H](N)COP(=O)(O)O [S1P, Sphingosine-1-phosphate]
[1]
  Ki: < 10 nM and 5.7 nM
